Assay results published in ChEMBL document CHEMBL5303300, “EUbOPEN Chemogenomics Library - Multiplex” (2023).
“And” between values parts separate entries of the source, which are not always exact repeats. Equal entries are not always repeated.

Assays:
HEK-293T = assay: Multiplex assay against HEK293T; format: toxicity, cell-based; details: human, number of replicates 2
How it was run: (§1)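 Tubulin, mitochondrial-mass and membrane-permeability phenotypes are per cents of healthy-nucleus cells. Cells were gated by CellPathfinder machine learning into Hoechst high-intensity objects or normal cells, normal cells into healthy, pyknosed or fragmented nuclei, and pyknosed cells into mitotic or apoptotic. Before that, live cells stained at seeding with Hoechst33342, BioTracker Green Microtubule Cytoskeleton Dye, MitoTracker Red and Annexin V Alexa Fluor 680 were imaged on a CQ1 microscope at 37°C and 5% CO2 after compound addition.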

Fibroblast = assay: Multiplex assay against human fibroblast; format: toxicity, cell-based; details: number of replicates 2; how it was run: as §1
[1] = 24 h, 10 µM, compound concentration 10 uM
[2] = 48 h, 1 µM, compound concentration 1 uM
[3] = 48 h, 10 µM, compound concentration 10 uM
[4] = 12 h, 1 µM, compound concentration 1 uM
[5] = 12 h, 10 µM, compound concentration 10 uM
[6] = 24 h, 1 µM, compound concentration 1 uM

Q: How did the “Population Normal (%)” value (HEK-293T; [1]) turn out when CN(C)C/C=C/C(=O)Nc1cc2c(Nc3ccc(F)c(Cl)c3)ncnc2cc1OC[C@@H]1CCCO1 was run?
A: 74% and 70%

Q: And the “Population Pyknosed Nuclei (%)” value (HEK-293T; [1])?
A: 33% and 24%

Q: What about the “Population Tubulin-Different-Phenotype (%)” value (HEK-293T; [1]) of the same molecule?
A: 60% and 57%

Q: And the “Total Cell Count” value (HEK-293T; [1])?
A: 303 and 369

Q: What about the “Population Apoptotic (%)” value (HEK-293T; [2]) of the same molecule?
A: 32% and 29%

Q: And the “Population Fragmented Nuclei (%)” value (HEK-293T; [2])?
A: 11% and 10%

Q: And the “Population Healthy Nuclei (%)” value (HEK-293T; [2])?
A: 83% and 85%

Q: And the “Population Hoechst High Intensity Objects (%)” value (HEK-293T; [2])?
A: 9% and 10%

Q: What about the “Population Membrane Permeable-Phenotype (%)” value (HEK-293T; [2]) of the same molecule?
A: 7% and 5%

Q: What about the “Population Mitochondria Different-Phenotype (%)” value (HEK-293T; [2]) of the same molecule?
A: 5% and 4%

Q: And the “Population Mitotic Cells (%)” value (HEK-293T; [2])?
A: 67% and 70%

Q: And the “Population Normal (%)” value (HEK-293T; [2])?
A: 90% and 89%

Q: And the “Population Pyknosed Nuclei (%)” value (HEK-293T; [2])?
A: 4%

Q: And the “Population Tubulin-Different-Phenotype (%)” value (HEK-293T; [2])?
A: 60% and 62%

Q: And the “Total Cell Count” value (HEK-293T; [2])?
A: 1468 and 1438

Q: What about the “Population Apoptotic (%)” value (HEK-293T; [3]) of the same molecule?
A: 87% and 89%

Q: What about the “Population Fragmented Nuclei (%)” value (HEK-293T; [3]) of the same molecule?
A: 9% and 8%

Q: What about the “Population Healthy Nuclei (%)” value (HEK-293T; [3]) of the same molecule?
A: 43% and 53%

Q: And the “Population Hoechst High Intensity Objects (%)” value (HEK-293T; [3])?
A: 31% and 32%

Q: And the “Population Membrane Permeable-Phenotype (%)” value (HEK-293T; [3])?
A: 4% and 1%

Q: And the “Population Mitochondria Different-Phenotype (%)” value (HEK-293T; [3])?
A: 81% and 83%

Q: And the “Population Mitotic Cells (%)” value (HEK-293T; [3])?
A: 12% and 10%

Q: What about the “Population Normal (%)” value (HEK-293T; [3]) of the same molecule?
A: 68% and 67%

Q: And the “Population Pyknosed Nuclei (%)” value (HEK-293T; [3])?
A: 47% and 38%

Q: And the “Population Tubulin-Different-Phenotype (%)” value (HEK-293T; [3])?
A: 52% and 58%

Q: And the “Total Cell Count” value (HEK-293T; [3])?
A: 355 and 410

Q: And the “Population Apoptotic (%)” value (Fibroblast; [4])?
A: 31% and 30%

Q: What about the “Population Fragmented Nuclei (%)” value (Fibroblast; [4]) of the same molecule?
A: 16% and 20%

Q: And the “Population Healthy Nuclei (%)” value (Fibroblast; [4])?
A: 57% and 60%

Q: What about the “Population Hoechst High Intensity Objects (%)” value (Fibroblast; [4]) of the same molecule?
A: 0%

Q: And the “Population Membrane Permeable-Phenotype (%)” value (Fibroblast; [4])?
A: 14% and 13%

Q: What about the “Population Mitochondria Different-Phenotype (%)” value (Fibroblast; [4]) of the same molecule?
A: 0% and 1%

Q: And the “Population Mitotic Cells (%)” value (Fibroblast; [4])?
A: 68% and 69%

Q: And the “Population Normal (%)” value (Fibroblast; [4])?
A: 99% and 100%

Q: And the “Population Pyknosed Nuclei (%)” value (Fibroblast; [4])?
A: 26% and 18%

Q: What about the “Population Tubulin-Different-Phenotype (%)” value (Fibroblast; [4]) of the same molecule?
A: 67% and 54%

Q: And the “Total Cell Count” value (Fibroblast; [4])?
A: 169 and 229

Q: What about the “Population Apoptotic (%)” value (Fibroblast; [5]) of the same molecule?
A: 40% and 32%

Q: What about the “Population Fragmented Nuclei (%)” value (Fibroblast; [5]) of the same molecule?
A: 12% and 15%

Q: And the “Population Healthy Nuclei (%)” value (Fibroblast; [5])?
A: 41% and 47%

Q: And the “Population Hoechst High Intensity Objects (%)” value (Fibroblast; [5])?
A: 1% and 3%

Q: What about the “Population Membrane Permeable-Phenotype (%)” value (Fibroblast; [5]) of the same molecule?
A: 46% and 40%

Q: And the “Population Mitochondria Different-Phenotype (%)” value (Fibroblast; [5])?
A: 9% and 11%

Q: And the “Population Mitotic Cells (%)” value (Fibroblast; [5])?
A: 59% and 67%

Q: And the “Population Normal (%)” value (Fibroblast; [5])?
A: 98% and 96%

Q: What about the “Population Pyknosed Nuclei (%)” value (Fibroblast; [5]) of the same molecule?
A: 46% and 36%

Q: And the “Population Tubulin-Different-Phenotype (%)” value (Fibroblast; [5])?
A: 78% and 88%

Q: And the “Total Cell Count” value (Fibroblast; [5])?
A: 181 and 317

Q: What about the “Population Apoptotic (%)” value (Fibroblast; [6]) of the same molecule?
A: 50% and 67%

Q: What about the “Population Fragmented Nuclei (%)” value (Fibroblast; [6]) of the same molecule?
A: 14% and 20%

Q: What about the “Population Healthy Nuclei (%)” value (Fibroblast; [6]) of the same molecule?
A: 65% and 66%

Q: And the “Population Hoechst High Intensity Objects (%)” value (Fibroblast; [6])?
A: 0%

Q: What about the “Population Membrane Permeable-Phenotype (%)” value (Fibroblast; [6]) of the same molecule?
A: 6% and 8%

Q: And the “Population Mitochondria Different-Phenotype (%)” value (Fibroblast; [6])?
A: 2% and 5%

Q: What about the “Population Mitotic Cells (%)” value (Fibroblast; [6]) of the same molecule?
A: 50% and 32%

Q: And the “Population Normal (%)” value (Fibroblast; [6])?
A: 99% and 100%

Q: What about the “Population Pyknosed Nuclei (%)” value (Fibroblast; [6]) of the same molecule?
A: 19% and 13%

Q: And the “Population Tubulin-Different-Phenotype (%)” value (Fibroblast; [6])?
A: 69% and 51%

Q: And the “Total Cell Count” value (Fibroblast; [6])?
A: 155 and 235

Q: What about the “Population Apoptotic (%)” value (Fibroblast; [1]) of the same molecule?
A: 68% and 65%

Q: And the “Population Fragmented Nuclei (%)” value (Fibroblast; [1])?
A: 17% and 13%

Q: What about the “Population Healthy Nuclei (%)” value (Fibroblast; [1]) of the same molecule?
A: 27% and 29%

Q: What about the “Population Hoechst High Intensity Objects (%)” value (Fibroblast; [1]) of the same molecule?
A: 2% and 6%

Q: And the “Population Membrane Permeable-Phenotype (%)” value (Fibroblast; [1])?
A: 27% and 28%

Q: And the “Population Mitochondria Different-Phenotype (%)” value (Fibroblast; [1])?
A: 45% and 47%

Q: And the “Population Mitotic Cells (%)” value (Fibroblast; [1])?
A: 31% and 34%

Q: And the “Population Normal (%)” value (Fibroblast; [1])?
A: 97% and 93%

Q: What about the “Population Pyknosed Nuclei (%)” value (Fibroblast; [1]) of the same molecule?
A: 54% and 56%

Q: And the “Population Tubulin-Different-Phenotype (%)” value (Fibroblast; [1])?
A: 80% and 77%

Q: What about the “Total Cell Count” value (Fibroblast; [1]) of the same molecule?
A: 147 and 216

Q: What about the “Population Apoptotic (%)” value (Fibroblast; [2]) of the same molecule?
A: 72% and 80%

Q: What about the “Population Fragmented Nuclei (%)” value (Fibroblast; [2]) of the same molecule?
A: 15% and 23%

Q: And the “Population Healthy Nuclei (%)” value (Fibroblast; [2])?
A: 68% and 64%

Q: What about the “Population Hoechst High Intensity Objects (%)” value (Fibroblast; [2]) of the same molecule?
A: 0% and 1%

Q: And the “Population Membrane Permeable-Phenotype (%)” value (Fibroblast; [2])?
A: 5% and 3%

Q: What about the “Population Mitochondria Different-Phenotype (%)” value (Fibroblast; [2]) of the same molecule?
A: 11% and 5%

Q: And the “Population Mitotic Cells (%)” value (Fibroblast; [2])?
A: 28% and 20%

Q: And the “Population Normal (%)” value (Fibroblast; [2])?
A: 100% and 98%

Q: What about the “Population Pyknosed Nuclei (%)” value (Fibroblast; [2]) of the same molecule?
A: 15% and 11%

Q: And the “Population Tubulin-Different-Phenotype (%)” value (Fibroblast; [2])?
A: 55% and 42%

Q: And the “Total Cell Count” value (Fibroblast; [2])?
A: 157 and 217

Q: What about the “Population Apoptotic (%)” value (Fibroblast; [3]) of the same molecule?
A: 89% and 84%

Q: And the “Population Fragmented Nuclei (%)” value (Fibroblast; [3])?
A: 27% and 18%

Q: What about the “Population Healthy Nuclei (%)” value (Fibroblast; [3]) of the same molecule?
A: 24% and 32%

Q: And the “Population Hoechst High Intensity Objects (%)” value (Fibroblast; [3])?
A: 5% and 14%

Q: And the “Population Membrane Permeable-Phenotype (%)” value (Fibroblast; [3])?
A: 36% and 40%

Q: And the “Population Mitochondria Different-Phenotype (%)” value (Fibroblast; [3])?
A: 50% and 42%

Q: What about the “Population Mitotic Cells (%)” value (Fibroblast; [3]) of the same molecule?
A: 10% and 15%

Q: And the “Population Normal (%)” value (Fibroblast; [3])?
A: 94% and 85%

Q: And the “Population Pyknosed Nuclei (%)” value (Fibroblast; [3])?
A: 47% and 48%

Q: And the “Population Tubulin-Different-Phenotype (%)” value (Fibroblast; [3])?
A: 76%

Q: What about the “Total Cell Count” value (Fibroblast; [3]) of the same molecule?
A: 128 and 187
